# According to ChEMBL document CHEMBL5058577, “EUbOPEN Chemogenomics Library 2 (Multiplex)” (2022):
# Tested on: HEK-293T
# Experiment: Multiplex assay against HEK293T
# Type: toxicity, cell-based
# Settings: human
# Method in brief: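 On a CQ1 microscope at 37°C and 5% CO2, live cells were imaged after compound addition. They had been stained at seeding with Hoechst33342, BioTracker Green Microtubule Cytoskeleton Dye, MitoTracker Red and Annexin V Alexa Fluor 680. CellPathfinder machine-learning gating assigned cells to Hoechst high-intensity objects or normal cells, normal cells to healthy, pyknosed or fragmented nuclei, and pyknosed cells to mitotic or apoptotic. Tubulin, mitochondrial-mass and membrane-permeability phenotypes are per cents of healthy-nucleus cells.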
# [1] = 12 h, 1 µM, compound concentration 1 uM, replicate 1
# [2] = 12 h, 1 µM, compound concentration 1 uM, replicate 2
# [3] = 12 h, 10 µM, compound concentration 10 uM, replicate 1
# [4] = 12 h, 10 µM, compound concentration 10 uM, replicate 2
# [5] = 24 h, 1 µM, compound concentration 1 uM, replicate 1
# [6] = 24 h, 1 µM, compound concentration 1 uM, replicate 2
# [7] = 24 h, 10 µM, compound concentration 10 uM, replicate 1
# [8] = 24 h, 10 µM, compound concentration 10 uM, replicate 2
# [9] = 48 h, 1 µM, compound concentration 1 uM, replicate 1
# [10] = 48 h, 1 µM, compound concentration 1 uM, replicate 2
# [11] = 48 h, 10 µM, compound concentration 10 uM, replicate 1
# [12] = 48 h, 10 µM, compound concentration 10 uM, replicate 2
smiles,measurement,setting,value
CN1CCN2c3ncccc3Cc3ccccc3C2C1 (centres undefined) [MIRTAZAPINE],Population Apoptotic (%),[1],58%
same,Population Fragmented Nuclei (%),[1],4%
same,Population Healthy Nuclei (%),[1],88%
same,Population Hoechst High Intensity Objects (%),[1],5%
same,Population Membrane Permeable-Phenotype (%),[1],0%
same,Population Mitochondria Different-Phenotype (%),[1],41%
same,Population Mitotic Cells (%),[1],41%
same,Population Normal (%),[1],94%
same,Population Pyknosed Nuclei (%),[1],7%
same,Population Tubulin-Different-Phenotype (%),[1],22%
same,Total Cell Count,[1],402
same,Population Apoptotic (%),[2],51%
same,Population Fragmented Nuclei (%),[2],3%
same,Population Healthy Nuclei (%),[2],79%
same,Population Hoechst High Intensity Objects (%),[2],7%
same,Population Mitochondria Different-Phenotype (%),[2],68%
same,Population Mitotic Cells (%),[2],48%
same,Population Normal (%),[2],92%
same,Population Pyknosed Nuclei (%),[2],17%
same,Population Tubulin-Different-Phenotype (%),[2],21%
same,Total Cell Count,[2],329
same,Population Apoptotic (%),[3],45%
same,Population Fragmented Nuclei (%),[3],9%
same,Population Healthy Nuclei (%),[3],75%
same,Population Hoechst High Intensity Objects (%),[3],6%
same,Population Membrane Permeable-Phenotype (%),[3],0%
same,Population Mitochondria Different-Phenotype (%),[3],49%
same,Population Mitotic Cells (%),[3],54%
same,Population Normal (%),[3],93%
same,Population Pyknosed Nuclei (%),[3],15%
same,Population Tubulin-Different-Phenotype (%),[3],43%
same,Total Cell Count,[3],228
same,Population Apoptotic (%),[4],47%
same,Population Fragmented Nuclei (%),[4],5%
same,Population Healthy Nuclei (%),[4],79%
same,Population Membrane Permeable-Phenotype (%),[4],1%
same,Population Mitochondria Different-Phenotype (%),[4],64%
same,Population Mitotic Cells (%),[4],52%
same,Population Tubulin-Different-Phenotype (%),[4],36%
same,Total Cell Count,[4],240
same,Population Apoptotic (%),[5],33%
same,Population Fragmented Nuclei (%),[5],9%
same,Population Healthy Nuclei (%),[5],80%
same,Population Hoechst High Intensity Objects (%),[5],3%
same,Population Membrane Permeable-Phenotype (%),[5],0%
same,Population Mitochondria Different-Phenotype (%),[5],35%
same,Population Mitotic Cells (%),[5],66%
same,Population Normal (%),[5],97%
same,Population Pyknosed Nuclei (%),[5],10%
same,Population Tubulin-Different-Phenotype (%),[5],18%
same,Total Cell Count,[5],601
same,Population Apoptotic (%),[6],42%
same,Population Fragmented Nuclei (%),[6],6%
same,Population Healthy Nuclei (%),[6],79%
same,Population Hoechst High Intensity Objects (%),[6],6%
same,Population Mitochondria Different-Phenotype (%),[6],47%
same,Population Mitotic Cells (%),[6],57%
same,Population Normal (%),[6],93%
same,Population Pyknosed Nuclei (%),[6],14%
same,Population Tubulin-Different-Phenotype (%),[6],17%
same,Total Cell Count,[6],373
same,Population Apoptotic (%),[7],44%
same,Population Fragmented Nuclei (%),[7],9%
same,Population Healthy Nuclei (%),[7],78%
same,Population Hoechst High Intensity Objects (%),[7],3%
same,Population Membrane Permeable-Phenotype (%),[7],0%
same,Population Mitochondria Different-Phenotype (%),[7],40%
same,Population Mitotic Cells (%),[7],55%
same,Population Normal (%),[7],96%
same,Population Pyknosed Nuclei (%),[7],12%
same,Population Tubulin-Different-Phenotype (%),[7],28%
same,Total Cell Count,[7],274
same,Population Apoptotic (%),[8],32%
same,Population Fragmented Nuclei (%),[8],5%
same,Population Healthy Nuclei (%),[8],80%
same,Population Hoechst High Intensity Objects (%),[8],5%
same,Population Mitochondria Different-Phenotype (%),[8],44%
same,Population Mitotic Cells (%),[8],67%
same,Population Normal (%),[8],94%
same,Population Pyknosed Nuclei (%),[8],13%
same,Population Tubulin-Different-Phenotype (%),[8],18%
same,Total Cell Count,[8],314
same,Population Apoptotic (%),[9],23%
same,Population Fragmented Nuclei (%),[9],11%
same,Population Healthy Nuclei (%),[9],82%
same,Population Hoechst High Intensity Objects (%),[9],2%
same,Population Membrane Permeable-Phenotype (%),[9],1%
same,Population Mitochondria Different-Phenotype (%),[9],19%
same,Population Mitotic Cells (%),[9],76%
same,Population Normal (%),[9],97%
same,Population Pyknosed Nuclei (%),[9],6%
same,Population Tubulin-Different-Phenotype (%),[9],13%
same,Total Cell Count,[9],885
same,Population Apoptotic (%),[10],44%
same,Population Fragmented Nuclei (%),[10],13%
same,Population Healthy Nuclei (%),[10],80%
same,Population Hoechst High Intensity Objects (%),[10],3%
same,Population Membrane Permeable-Phenotype (%),[10],0%
same,Population Mitochondria Different-Phenotype (%),[10],21%
same,Population Mitotic Cells (%),[10],55%
same,Population Normal (%),[10],96%
same,Population Tubulin-Different-Phenotype (%),[10],9%
same,Total Cell Count,[10],562
same,Population Apoptotic (%),[11],31%
same,Population Fragmented Nuclei (%),[11],14%
same,Population Healthy Nuclei (%),[11],74%
same,Population Hoechst High Intensity Objects (%),[11],2%
same,Population Membrane Permeable-Phenotype (%),[11],0%
same,Population Mitochondria Different-Phenotype (%),[11],36%
same,Population Mitotic Cells (%),[11],68%
same,Population Normal (%),[11],97%
same,Population Pyknosed Nuclei (%),[11],10%
same,Population Tubulin-Different-Phenotype (%),[11],20%
same,Total Cell Count,[11],390
same,Population Apoptotic (%),[12],30%
same,Population Fragmented Nuclei (%),[12],11%
same,Population Healthy Nuclei (%),[12],81%
same,Population Hoechst High Intensity Objects (%),[12],3%
same,Population Mitochondria Different-Phenotype (%),[12],30%
same,Population Mitotic Cells (%),[12],69%
same,Population Normal (%),[12],96%
same,Population Pyknosed Nuclei (%),[12],7%
same,Population Tubulin-Different-Phenotype (%),[12],12%
same,Total Cell Count,[12],521
